Assay results as given in ChEMBL document CHEMBL3525967, “In vitro glucuronidation of the antibacterial triclocarban and its oxidative metabolites” (Drug Metab Dispos, 2012).

How the values were obtained:
[1] = Intrinsic clearance in cynomolgus monkey liver microsomes after 30 mins by LC-ESI-MS analysis; assay type: ADME, Macaca fascicularis; conditions: 0.5 h
Procedure, shortened: (§1)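 2'-OH-TCC at 0.2, 0.5, 1, 2, 3, 5, 10 and 50 µM incubated with liver microsomes (alamethicin, MgCl2, saccharolactone, UDPGA; 37 °C), sampled at 5, 10, 15 and 30 min. Samples ≥5 µM diluted 1:9 in ACN; LC-ESI-MS. KM and vmax fitted from rate vs concentration; intrinsic clearance derived from these; mean and SD of three.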

[2] = Drug metabolism in cynomolgus monkey liver microsomes after 30 mins by LC-ESI-MS analysis; assay type: ADME, Macaca fascicularis; procedure, shortened: as §1
[3] = Drug metabolism in cynomolgus monkey liver microsomes assessed as N'-glucuronide-triclocarban formation incubated for 5 mins prior to UDPGA addition measured after 30 mins by LC-UV-ESI-MS/MS analysis; assay type: ADME, Macaca fascicularis; conditions: 0.5 h
Procedure, shortened: (§2)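 TCC was incubated at 10 µM (2% DMSO) in 100 mM phosphate pH 7.4 with alamethicin-treated microsomes or Supersomes, 10 mM MgCl2 and 10 mM saccharolactone. After 5 min pre-incubation at 37 °C, UDPGA was added to start the reaction. Protein was raised up to 2 mg/mL. Samples were quenched in ACN with 1 µM DCC internal standard, centrifuged, and N-glucuronides detected by LC-ESI-MS/MS in SRM mode.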

[4] = biological target: T1, UDP-glucuronosyltransferase 1A9 (Homo sapiens, UniProt O60656); test: Drug metabolism assessed as human UGT1A9-mediated N'-glucuronide-triclocarban formation expressed in baculovirus infected insect sf9 cells incubated for 5 mins prior to UDPGA addition measured after 30 mins by LC-ESI-MS analysis; assay type: ADME; conditions: sf9, 0.5 h; procedure, shortened: as §2
T1 sequence (O60656 whole entry): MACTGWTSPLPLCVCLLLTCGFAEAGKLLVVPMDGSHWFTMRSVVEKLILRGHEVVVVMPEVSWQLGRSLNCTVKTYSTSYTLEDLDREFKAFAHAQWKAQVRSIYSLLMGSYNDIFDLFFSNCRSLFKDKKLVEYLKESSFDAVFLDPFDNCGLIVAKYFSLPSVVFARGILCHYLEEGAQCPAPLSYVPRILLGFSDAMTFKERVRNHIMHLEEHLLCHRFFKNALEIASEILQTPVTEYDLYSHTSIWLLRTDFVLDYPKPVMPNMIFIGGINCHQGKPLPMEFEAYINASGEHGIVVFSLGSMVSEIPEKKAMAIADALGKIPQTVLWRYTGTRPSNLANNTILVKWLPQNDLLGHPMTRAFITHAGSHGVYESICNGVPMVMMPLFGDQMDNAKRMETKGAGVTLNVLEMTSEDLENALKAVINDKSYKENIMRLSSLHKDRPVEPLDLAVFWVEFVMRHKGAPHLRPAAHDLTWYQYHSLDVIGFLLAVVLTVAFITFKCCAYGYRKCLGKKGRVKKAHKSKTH

[5] = biological target: T1, UDP-glucuronosyltransferase 1A9; test: Drug metabolism assessed as human UGT1A9-mediated N'-glucuronide-triclocarban formation expressed in baculovirus infected insect sf9 cells incubated for 5 mins prior to UDPGA addition measured after 5 to 30 mins by LC-UV analysis; assay type: ADME
Procedure, shortened: (§3)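 Microsomes or UGT Supersomes (5 µg protein) were held 15 min on ice with alamethicin in 100 mM potassium phosphate pH 7.4. TCC was added at 10 µM (2% DMSO) with 10 mM MgCl2 and 10 mM saccharolactone, pre-warmed 5 min at 37 °C, then started with UDPGA. Samples at 5, 10, 15 and 30 min were quenched in ACN. Product was read by LC-UV at 265 nm; rate came from regression over time, three incubations.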

[6] = biological target: T2, UDP-glucuronosyltransferase 1A6 (Homo sapiens, UniProt P19224); test: Drug metabolism assessed as human UGT1A6-mediated N-glucuronide-triclocarban formation expressed in baculovirus infected insect sf9 cells incubated for 5 mins prior to UDPGA addition measured after 5 to 30 mins by LC-UV analysis; assay type: ADME; procedure, shortened: as §3
T2 sequence (P19224 whole entry): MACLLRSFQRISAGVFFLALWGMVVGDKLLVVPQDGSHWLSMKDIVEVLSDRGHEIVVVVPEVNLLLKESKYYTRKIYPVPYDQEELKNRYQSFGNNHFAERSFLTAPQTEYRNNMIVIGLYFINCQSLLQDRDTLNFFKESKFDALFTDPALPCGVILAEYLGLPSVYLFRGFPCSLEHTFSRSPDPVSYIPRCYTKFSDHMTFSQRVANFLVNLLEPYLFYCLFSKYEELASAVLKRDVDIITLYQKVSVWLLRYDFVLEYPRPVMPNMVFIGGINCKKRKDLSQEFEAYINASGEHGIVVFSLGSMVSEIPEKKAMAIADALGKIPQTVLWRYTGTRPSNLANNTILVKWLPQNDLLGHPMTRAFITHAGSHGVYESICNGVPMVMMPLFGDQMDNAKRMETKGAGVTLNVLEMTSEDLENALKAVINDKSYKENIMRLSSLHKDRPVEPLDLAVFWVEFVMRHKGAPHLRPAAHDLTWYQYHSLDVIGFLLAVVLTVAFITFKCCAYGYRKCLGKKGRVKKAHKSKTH

[7] = Drug metabolism in human intestinal microsomes assessed as N-glucuronide-triclocarban formation incubated for 5 mins prior to UDPGA addition measured after 5 to 30 mins by LC-UV analysis; assay type: ADME, Intestine, Microsome; procedure, shortened: as §3
[8] = biological target: T2, UDP-glucuronosyltransferase 1A6; test: Drug metabolism assessed as human UGT1A6-mediated N'-glucuronide-triclocarban formation expressed in baculovirus infected insect sf9 cells incubated for 5 mins prior to UDPGA addition measured after 5 to 30 mins by LC-UV analysis; assay type: ADME; procedure, shortened: as §3
[9] = Drug excretion in monkey urine; assay type: ADME, tissue-based, Macaca mulatta; conditions: rhesus monkey, read-out: Drug excretion
Liver microsome = test: Drug metabolism in human liver microsomes assessed as N'-glucuronide-triclocarban formation incubated for 5 mins prior to UDPGA addition measured after 5 to 30 mins by LC-UV analysis; assay type: ADME
Procedure, shortened: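 Pooled human kidney or liver microsomes (liver: 25 mixed-gender donors), 5 µg protein, in 200 µL 100 mM potassium phosphate pH 7.4. Alamethicin pre-treated on ice 15 min. Final 10 µM TCC (2% DMSO), with 10 mM MgCl2 and 10 mM saccharolactone, preincubated 5 min at 37 °C. Started with UDPGA (20 mM stock). Sampled at 5, 10, 15 and 30 min into ACN containing 1 µM DCC internal standard.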

CLH [1] | Km at 0.5 h ([2]; liver microsomes) | Vmax ([2]; microsomes, 0.5 h) | SMILES | Drug metabolism [3] | Drug metabolism [4] | Drug metabolism [5] | Drug metabolism [6] | Drug metabolism [7] | Drug metabolism [8] | dose excreted [9] | Drug metabolism (Liver microsome)
19100 µL/min/mg | 1.4 µM | 26.7 nmol/min/mg | O=C(Nc1ccc(Cl)c(Cl)c1)Nc1ccc(Cl)cc1O |  |  |  |  |  |  |  | 
 |  |  | O=C(Nc1ccc(Cl)cc1)Nc1ccc(Cl)c(Cl)c1 [TRICLOCARBAN] | metabolite_detected | metabolite_detected | metabolite_not_detected | metabolite_not_detected | metabolite_not_detected | metabolite_not_detected | 25% | metabolite_not_detected
